The values that follow come from ChEMBL document CHEMBL2429814 (J Med Chem, 2013).

Each structure is given as a SMILES string. Activity calls are given as the source filed them. No cut-off for these calls is given here.

Series [1] concerns the target Metabotropic glutamate receptor 2 (Rattus norvegicus) (UniProt P31421). Kind of series: Potentiation of rat mGluR2 receptor stably expressed in HEK293-GIRK cells assessed as fold shift in glutamate concentration response curve at 10 uM by C2+ mobilization assay relative to control. In kind it is cell-based. Particulars: in the assay text read “thallium flux assay” for “C2+ mobilization assay”. In outline:
(§1)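 HEK293-GIRK cells expressing the rat mGlu subtype were plated at 15,000 cells/well. Compound at 10 µM, or vehicle, was added, then 140 s later a concentration-response curve of glutamate (L-AP4 for mGlu7) in thallium buffer containing 12 mM thallium sulfate. Thallium flux through GIRK channels was read by fluorescence, and the fold shift of the agonist curve was derived.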

The target in series [2] is Metabotropic glutamate receptor 4 (Rattus norvegicus) (UniProt P31423). Kind of series: Potentiation of rat mGluR4 receptor stably expressed in HEK293-GIRK cells assessed as fold shift in glutamate concentration response curve at 10 uM by C2+ mobilization assay relative to control. In kind it is cell-based. Particulars: in the assay text read “thallium flux assay” for “C2+ mobilization assay”. An outline of the steps: as §1

For series [3], the target named is T1, Metabotropic glutamate receptor 5 (Rattus norvegicus, UniProt P31424). Kind of series: Agonist activity at mGlu5R in CA3 pyramidal neurons Sprague-Dawley rat hippocampus assessed as effect on amplitude relative to control. In kind it is tissue-based.
Another series has as its target Cytochrome P450 2D6 (Homo sapiens, UniProt P10635). Kind of series: Inhibition of human CYP2D6. In kind it is ADME. In outline: (§2)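 Inhibition of individual human CYP isoforms (2C9, 2D6, 3A4) measured in human liver microsomes; IC50 values reported.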
The subject of another series is Brain. The experiment in a line: Fraction unbound in rat brain. In kind it is ADME, tissue-based. An outline of the steps:
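Binding to rat brain homogenate used to derive fraction unbound in brain.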

The nature of series [4]: Agonist activity at rat mGluR5 S808A mutant stably expressed in HEK293 cells assessed as increase in intracellular calcium level at 1 to 100 uM by Fluo-4AM dye-based fluorescence assay. In kind it is cell-based. Particulars: hek293, 100 µM. In general terms: Calcium assays in cells follow changes in intracellular calcium, usually with a dye or a luminescent sensor.
The next series addresses Cytochrome P450 2C9 (Homo sapiens, UniProt P11712). The experiment in a line: Inhibition of human CYP2C9. The class given is ADME. In outline: as §2
Series [5] concerns the target Metabotropic glutamate receptor 3 (Rattus norvegicus) (UniProt P31422). The experiment in a line: Potentiation of rat mGluR3 receptor stably expressed in HEK293-GIRK cells assessed as fold shift in glutamate concentration response curve at 10 uM by C2+ mobilization assay relative to control. In kind it is cell-based. The note with it: in the assay text read “thallium flux assay” for “C2+ mobilization assay”. In outline: as §1

A short description of series [6]: Agonist activity at rat mGluR5 T780A mutant stably expressed in HEK293 cells assessed as increase in intracellular calcium level at 1 to 100 uM by Fluo-4AM dye-based fluorescence assay. In kind it is cell-based. Particulars: hek293, 100 µM.
Series [7] has as its system Plasma. Kind of series: Fraction unbound in rat plasma by equilibrium dialysis method. In kind it is ADME, cell-free. In outline: (§3)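 Plasma protein binding measured by equilibrium dialysis in human or rat plasma; reported as percent unbound.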
The target of series [8] is T1, Metabotropic glutamate receptor 5. The experiment in a line: Agonist activity at mGlu5R in CA3 pyramidal neurons Sprague-Dawley rat hippocampus assessed as effect on intervent interval relative to control. The class given is tissue-based. An outline of the steps: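 Male Sprague-Dawley rats aged 24–30 days; hippocampal slices equilibrated 5–10 min at 30–32°C in a submersion chamber. Recording electrode in the CA3 pyramidal cell body layer. Compound diluted in DMSO and bath-perfused. Spontaneous epileptiform events recorded as field potentials, with inter-event interval normalized to baseline.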

For series [9] the target is unchanged. Kind of series: Agonist activity at mGlu5R in SC-CA1 synapse of Sprague-Dawley rat hippocampus assessed as induction of long-term depression at 10 uM measured 55 mins post compound washout. The class given is tissue-based. An outline of the steps: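 Male Sprague-Dawley rats aged 30–40 days; hippocampal slices at 30–32°C. Bipolar stimulation of Schaffer collaterals near the CA3-CA1 border, recording in CA1 stratum radiatum, baseline intensity 50–60% of maximum. Compound in DMSO, bath-perfused. fEPSP slopes averaged over three sequential responses and normalized to the pre-drug baseline.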

The next series concerns the target T2, Cytochrome P450 1A2 (Homo sapiens, UniProt P05177).
T2 sequence (P05177 whole entry): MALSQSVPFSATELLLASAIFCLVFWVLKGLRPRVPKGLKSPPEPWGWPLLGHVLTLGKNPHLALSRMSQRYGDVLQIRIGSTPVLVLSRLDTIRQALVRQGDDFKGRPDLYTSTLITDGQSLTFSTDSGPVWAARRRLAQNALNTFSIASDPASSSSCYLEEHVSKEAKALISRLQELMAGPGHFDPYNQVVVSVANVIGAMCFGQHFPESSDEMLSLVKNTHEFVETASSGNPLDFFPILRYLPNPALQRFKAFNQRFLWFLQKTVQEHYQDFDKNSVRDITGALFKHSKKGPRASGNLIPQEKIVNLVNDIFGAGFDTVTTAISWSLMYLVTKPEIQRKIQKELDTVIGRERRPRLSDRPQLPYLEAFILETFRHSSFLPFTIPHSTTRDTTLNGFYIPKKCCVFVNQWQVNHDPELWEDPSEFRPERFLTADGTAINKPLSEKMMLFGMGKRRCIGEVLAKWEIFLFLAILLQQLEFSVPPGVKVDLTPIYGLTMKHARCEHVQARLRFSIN
The experiment in a line: Inhibition of human CYP1A2. The class given is ADME. In outline: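 Inhibition of the human CYP1A2 isoform measured in human liver microsomes; reported as IC50.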

Series [10] concerns the target Metabotropic glutamate receptor 6 (Rattus norvegicus) (UniProt P35349). Kind of series: Potentiation of rat mGluR6 receptor stably expressed in HEK293-GIRK cells assessed as fold shift in glutamate concentration response curve at 10 uM by C2+ mobilization assay relative to control. Particulars: in the assay text read “thallium flux assay” for “C2+ mobilization assay”. The class given is cell-based. An outline of the steps:
as §1

Series [11] concerns Plasma. Kind of series: Fraction unbound in human plasma by equilibrium dialysis method. The class given is ADME, cell-free. In outline: as §3
For series [12], the target named is Metabotropic glutamate receptor 8 (Rattus norvegicus) (UniProt P70579). The experiment in a line: Potentiation of rat mGluR8 receptor stably expressed in HEK293-GIRK cells assessed as fold shift in glutamate concentration response curve at 10 uM by C2+ mobilization assay relative to control. The class given is cell-based. The note with it: in the assay text read “thallium flux assay” for “C2+ mobilization assay”. In outline:
as §1

Series [13] concerns the target Metabotropic glutamate receptor 1 (Rattus norvegicus) (UniProt P23385). Kind of series: Potentiation of rat mGluR1 receptor stably expressed in HEK293 cells assessed as fold shift in glutamate concentration response curve at 10 uM by […] mobilization assay relative to control. The class given is cell-based. An outline of the steps: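 HEK293 cells stably expressing rat mGlu1 were plated at 20,000 cells/well and loaded with Fluo-4AM. Compound at 10 µM final, or vehicle, was added, then a glutamate concentration-response curve 140 s later. Calcium flux was measured as fluorescence increase, and the fold shift of the glutamate curve was derived.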

In series [14] the target is Metabotropic glutamate receptor 5 (Rattus norvegicus) (UniProt P31424). The experiment in a line: Positive allosteric modulation of rat mGluR5 stably expressed in HEK293 cells assessed as increase in intracellular calcium level by Fluo-4AM dye-based fluorescence assay relative to glutamate. In kind it is functional, cell-based.
Series [15] concerns the target Metabotropic glutamate receptor 7 (Rattus norvegicus) (UniProt P35400). Kind of series: Potentiation of rat mGluR7 receptor stably expressed in HEK293-GIRK cells assessed as fold shift in […] concentration response curve at 10 uM by […] relative to control. In kind it is cell-based. An outline of the steps: as §1
The nature of series [16]: Agonist activity at rat mGluR5 W784A mutant stably expressed in HEK293 cells assessed as increase in intracellular calcium level at 1 to 100 uM by Fluo-4AM dye-based fluorescence assay. In kind it is cell-based. Particulars: hek293, 100 µM.
Series [17] concerns the target Metabotropic glutamate receptor 5 (Rattus norvegicus) (UniProt P31424). The experiment in a line: Potentiation of rat mGluR5 receptor stably expressed in HEK293 cells assessed as fold shift in glutamate concentration response curve at 10 uM relative to control. In kind it is cell-based. An outline of the steps: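 HEK293 cells stably expressing rat mGlu5 were loaded with Fluo-4AM. Compound at 10 µM, or vehicle, was added, and a glutamate concentration-response curve followed 140 s later. The fold leftward shift of the glutamate curve was read from calcium fluorescence. Values are means of three independent experiments in triplicate.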

Series [18] has as its target T1, Metabotropic glutamate receptor 5. The experiment in a line: Positive allosteric modulation of rat mGluR5 stably expressed in HEK293 cells assessed as increase in intracellular calcium level by Fluo-4AM dye-based fluorescence assay. The class given is functional, cell-based. In outline:
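HEK293 cells stably expressing rat mGlu5 (low receptor density line), 15,000 cells/well, grown overnight at 37°C/5% CO2. Loaded with Fluo-4AM for 50 min at 37°C in HBSS with 20 mM HEPES, 2.5 mM probenecid, pH 7.4. Triple add: compound, then EC20 glutamate 140 s later, then EC80 glutamate 60 s later. Calcium fluorescence read over time. Values are means of ≥3 independent experiments run in duplicate or triplicate.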

For series [19] the target is unchanged. Kind of series: Positive allosteric modulation of rat mGluR5 stably expressed in CHO cells assessed as calcium mobilization. The class given is functional, cell-based.
The nature of series [20]: Protein binding in (unknown origin) plasma. In kind it is ADME, cell-free. Particulars: read-out: PPB (converted).
Series [21] in a line: Ratio of drug level in brain to plasma in (unknown origin). In kind it is ADME, cell-free. The note with it: brain and plasma; read-out: BPR.
Series [22] concerns the target T3, Metabotropic glutamate receptor 5 (Homo sapiens, UniProt P41594). Kind of series: Positive allosteric modulation of mGluR5 (unknown origin).
Series [23] concerns the target T3, Metabotropic glutamate receptor 5. The experiment in a line: Positive allosteric modulation of human mGluR5 stably expressed in HEK293 cells assessed as Ca2+ flux by FLIPR assay.
Series [24] has as its target T1, Metabotropic glutamate receptor 5. Kind of series: Positive allosteric modulation of rat mGluR5 stably expressed in HEK293 cells assessed as Ca2+ flux by FLIPR assay. In kind it is functional, cell-based.

T1 sequence (P31424 whole entry, canonical isoform): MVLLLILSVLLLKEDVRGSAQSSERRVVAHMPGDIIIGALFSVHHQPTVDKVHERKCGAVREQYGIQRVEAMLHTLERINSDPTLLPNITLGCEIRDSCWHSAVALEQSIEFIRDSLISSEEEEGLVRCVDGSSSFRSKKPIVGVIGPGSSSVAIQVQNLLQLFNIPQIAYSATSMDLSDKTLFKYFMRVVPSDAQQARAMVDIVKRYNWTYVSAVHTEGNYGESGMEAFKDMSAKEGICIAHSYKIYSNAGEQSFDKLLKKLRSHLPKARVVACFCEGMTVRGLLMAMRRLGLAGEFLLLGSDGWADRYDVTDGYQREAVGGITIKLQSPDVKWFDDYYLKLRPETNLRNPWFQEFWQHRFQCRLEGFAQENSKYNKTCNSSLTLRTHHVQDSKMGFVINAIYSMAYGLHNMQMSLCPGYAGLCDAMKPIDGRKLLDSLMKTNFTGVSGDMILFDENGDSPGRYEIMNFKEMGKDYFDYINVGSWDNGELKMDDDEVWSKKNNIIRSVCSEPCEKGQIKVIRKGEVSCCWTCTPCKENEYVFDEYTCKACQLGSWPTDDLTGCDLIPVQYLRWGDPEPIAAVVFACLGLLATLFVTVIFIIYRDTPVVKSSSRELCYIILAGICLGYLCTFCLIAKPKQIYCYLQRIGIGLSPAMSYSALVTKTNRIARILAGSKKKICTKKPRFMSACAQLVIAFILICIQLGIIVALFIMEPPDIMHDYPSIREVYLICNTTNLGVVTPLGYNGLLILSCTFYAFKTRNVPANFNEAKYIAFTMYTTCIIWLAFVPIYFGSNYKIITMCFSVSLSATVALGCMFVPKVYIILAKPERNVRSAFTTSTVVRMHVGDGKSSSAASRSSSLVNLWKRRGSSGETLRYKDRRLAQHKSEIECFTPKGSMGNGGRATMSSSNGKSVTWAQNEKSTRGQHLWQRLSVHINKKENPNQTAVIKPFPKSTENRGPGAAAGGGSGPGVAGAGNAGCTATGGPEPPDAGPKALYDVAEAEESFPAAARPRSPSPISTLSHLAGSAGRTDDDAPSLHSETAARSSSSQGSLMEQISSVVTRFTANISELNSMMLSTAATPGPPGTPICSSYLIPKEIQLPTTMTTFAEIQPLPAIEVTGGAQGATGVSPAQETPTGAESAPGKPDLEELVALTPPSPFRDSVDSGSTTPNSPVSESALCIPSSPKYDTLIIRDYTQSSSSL
Metabotropic glutamate receptor 5 (Rattus norvegicus), sequence (P31424 21-1203 limits assumed): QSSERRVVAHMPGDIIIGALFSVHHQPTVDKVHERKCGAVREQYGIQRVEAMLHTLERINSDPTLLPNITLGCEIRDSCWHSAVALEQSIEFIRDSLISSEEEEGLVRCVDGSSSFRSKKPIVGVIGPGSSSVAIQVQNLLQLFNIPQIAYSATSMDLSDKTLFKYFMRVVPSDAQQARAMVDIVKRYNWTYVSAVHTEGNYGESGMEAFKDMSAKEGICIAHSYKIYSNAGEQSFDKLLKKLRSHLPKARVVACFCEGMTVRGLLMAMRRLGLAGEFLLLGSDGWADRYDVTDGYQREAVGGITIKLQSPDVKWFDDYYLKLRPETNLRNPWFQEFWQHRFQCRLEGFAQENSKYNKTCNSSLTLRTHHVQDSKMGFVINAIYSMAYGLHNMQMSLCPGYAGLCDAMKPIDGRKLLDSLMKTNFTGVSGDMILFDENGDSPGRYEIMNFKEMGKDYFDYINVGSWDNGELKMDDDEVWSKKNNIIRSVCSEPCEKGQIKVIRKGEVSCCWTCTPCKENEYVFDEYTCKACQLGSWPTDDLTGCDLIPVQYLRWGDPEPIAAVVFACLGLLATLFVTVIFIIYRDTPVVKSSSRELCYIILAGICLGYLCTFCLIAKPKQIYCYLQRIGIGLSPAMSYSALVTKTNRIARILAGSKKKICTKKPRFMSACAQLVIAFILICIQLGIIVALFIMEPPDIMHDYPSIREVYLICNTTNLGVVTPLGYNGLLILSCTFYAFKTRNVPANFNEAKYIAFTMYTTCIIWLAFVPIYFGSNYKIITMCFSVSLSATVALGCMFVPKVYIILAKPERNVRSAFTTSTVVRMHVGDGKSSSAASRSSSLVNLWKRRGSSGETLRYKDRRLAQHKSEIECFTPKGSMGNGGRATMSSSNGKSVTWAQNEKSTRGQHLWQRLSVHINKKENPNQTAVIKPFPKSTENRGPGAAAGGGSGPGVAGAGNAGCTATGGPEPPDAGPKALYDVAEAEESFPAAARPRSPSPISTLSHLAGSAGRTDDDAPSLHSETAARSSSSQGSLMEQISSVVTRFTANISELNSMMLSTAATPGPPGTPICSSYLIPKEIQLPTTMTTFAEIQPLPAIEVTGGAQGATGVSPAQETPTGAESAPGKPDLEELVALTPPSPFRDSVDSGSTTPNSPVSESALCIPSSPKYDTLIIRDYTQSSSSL
T3 sequence (P41594 whole entry): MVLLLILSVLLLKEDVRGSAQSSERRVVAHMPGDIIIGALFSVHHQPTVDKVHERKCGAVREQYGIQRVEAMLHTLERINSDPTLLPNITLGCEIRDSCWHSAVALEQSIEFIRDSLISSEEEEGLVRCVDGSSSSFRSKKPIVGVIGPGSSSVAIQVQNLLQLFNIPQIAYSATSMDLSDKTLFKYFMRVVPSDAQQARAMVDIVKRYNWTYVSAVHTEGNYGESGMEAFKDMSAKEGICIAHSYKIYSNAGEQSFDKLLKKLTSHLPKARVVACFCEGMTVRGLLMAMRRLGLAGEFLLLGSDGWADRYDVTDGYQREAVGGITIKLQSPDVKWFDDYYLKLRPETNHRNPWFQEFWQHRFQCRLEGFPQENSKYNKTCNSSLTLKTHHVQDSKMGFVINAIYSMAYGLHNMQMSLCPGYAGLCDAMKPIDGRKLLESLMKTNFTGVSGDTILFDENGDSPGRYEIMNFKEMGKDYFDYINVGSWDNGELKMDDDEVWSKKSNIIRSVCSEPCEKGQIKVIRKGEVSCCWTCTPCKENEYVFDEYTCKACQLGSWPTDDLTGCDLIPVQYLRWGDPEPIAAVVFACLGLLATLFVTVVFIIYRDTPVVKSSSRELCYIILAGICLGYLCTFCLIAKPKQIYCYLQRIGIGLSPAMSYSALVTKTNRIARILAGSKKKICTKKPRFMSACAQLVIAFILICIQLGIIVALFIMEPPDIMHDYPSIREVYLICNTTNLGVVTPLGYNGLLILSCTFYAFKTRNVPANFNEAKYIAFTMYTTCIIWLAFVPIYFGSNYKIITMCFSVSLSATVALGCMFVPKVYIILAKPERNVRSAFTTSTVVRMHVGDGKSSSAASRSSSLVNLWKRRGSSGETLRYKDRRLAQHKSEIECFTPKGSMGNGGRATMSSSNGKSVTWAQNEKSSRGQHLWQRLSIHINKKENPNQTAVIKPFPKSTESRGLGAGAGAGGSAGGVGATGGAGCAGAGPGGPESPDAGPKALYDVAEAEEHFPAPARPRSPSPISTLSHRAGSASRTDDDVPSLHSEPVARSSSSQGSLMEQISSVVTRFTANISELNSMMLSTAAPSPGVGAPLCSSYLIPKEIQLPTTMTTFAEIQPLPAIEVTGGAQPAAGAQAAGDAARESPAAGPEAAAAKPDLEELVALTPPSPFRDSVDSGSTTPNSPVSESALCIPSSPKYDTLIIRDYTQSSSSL
Metabotropic glutamate receptor 1 (Rattus norvegicus), sequence (P23385 19-1199 limits assumed): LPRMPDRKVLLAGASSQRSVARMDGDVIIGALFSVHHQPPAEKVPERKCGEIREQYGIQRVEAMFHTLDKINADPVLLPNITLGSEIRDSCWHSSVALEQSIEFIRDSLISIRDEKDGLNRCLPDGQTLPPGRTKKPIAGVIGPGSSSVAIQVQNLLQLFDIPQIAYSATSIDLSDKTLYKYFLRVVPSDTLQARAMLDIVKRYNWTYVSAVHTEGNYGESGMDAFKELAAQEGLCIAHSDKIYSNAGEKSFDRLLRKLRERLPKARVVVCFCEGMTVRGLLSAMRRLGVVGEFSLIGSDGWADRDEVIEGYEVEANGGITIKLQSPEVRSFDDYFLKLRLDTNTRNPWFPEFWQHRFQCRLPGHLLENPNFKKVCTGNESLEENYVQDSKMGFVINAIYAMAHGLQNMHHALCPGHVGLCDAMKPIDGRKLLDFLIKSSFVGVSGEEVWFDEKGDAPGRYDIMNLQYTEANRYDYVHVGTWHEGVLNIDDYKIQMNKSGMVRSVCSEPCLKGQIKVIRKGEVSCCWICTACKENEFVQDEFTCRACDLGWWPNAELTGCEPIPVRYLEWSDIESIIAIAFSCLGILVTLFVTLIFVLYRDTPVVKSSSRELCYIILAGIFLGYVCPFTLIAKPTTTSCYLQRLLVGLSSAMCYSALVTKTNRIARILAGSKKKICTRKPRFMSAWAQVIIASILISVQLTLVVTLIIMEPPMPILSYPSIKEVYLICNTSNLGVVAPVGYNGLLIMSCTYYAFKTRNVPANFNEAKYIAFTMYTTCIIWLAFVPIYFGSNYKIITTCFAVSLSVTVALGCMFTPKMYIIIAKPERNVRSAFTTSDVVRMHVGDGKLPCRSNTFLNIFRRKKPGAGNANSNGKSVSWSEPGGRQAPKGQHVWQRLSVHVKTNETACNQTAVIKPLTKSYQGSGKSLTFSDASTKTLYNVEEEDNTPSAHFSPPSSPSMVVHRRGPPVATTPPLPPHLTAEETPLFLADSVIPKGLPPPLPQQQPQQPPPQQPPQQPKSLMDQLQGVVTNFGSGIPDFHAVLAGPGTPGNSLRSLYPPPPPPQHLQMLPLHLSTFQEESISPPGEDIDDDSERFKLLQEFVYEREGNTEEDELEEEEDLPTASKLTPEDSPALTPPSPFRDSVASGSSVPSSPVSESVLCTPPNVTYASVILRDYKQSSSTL

In the case of `CC1(NC(=O)c2ccc(C#Cc3cccc(F)c3)cn2)COC1`, the result in series [1], in series [2], in [5], in series [10], in [12] and in [13] was inactive. Besides, the outcome in [15] was inactive. Further, the Activity is given as 101.2% in series [3]; “Active” in series [4]; “Not Active” in series [6]; 127.9% in series [8]; 100.3% in series [9]. In addition, the IC50 (as a rule, the concentration at which inhibition is half-maximal) against Cytochrome P450 2D6 was above 30 µM; against Cytochrome P450 2C9 it was above 30 µM; on Cytochrome P450 1A2, 5.3 µM. The Fu is reported as 1.6% in the series on Brain, 3.6% in the series on Plasma [7] and 3.5% in the series on Plasma [11]. The Efficacy in series [14] was found to be 45.5%.

For the molecule `C[C@@H](NC(=O)c1ccc(C#Cc2ccccn2)cn1)C(C)(C)O`, the results for the Activity entry in [16] and in series [6] were “Active” and “Not Active”, respectively. Further, the Efficacy in series [14] turned out to be 57.5%. In [17], the fold change (FC) came to 1.7. Further, the EC50 was 41.3 nM in series [18] (read-out: EC50) and 93.3 nM in [18] (read-out: pEC50 (converted)).

Take `O=C(NC1CCC1)c1ccc(C#Cc2cccc(F)c2)nc1`: in [19], the EC50 is 39 nM. In [20], the fraction unbound was 0.011. For the same molecule, in series [21], the Kp was found to be 0.13.

As to `Fc1cccc(/C=N/N=C/c2cccc(F)c2)c1`, the EC50 in [22] was determined as 2600 nM.

In the case of `O=C(c1ccc(F)cc1)N1CCC[C@H](c2nc(-c3ccc(F)cc3)no2)C1`, the EC50 in series [23] turned out to be 157 nM; in series [24] it was 55 nM.
